Test results from ChEMBL document CHEMBL4819099, “A biphenyl inhibitor of eIF4E targeting an internal binding site enables the design of cell-permeable PROTAC-degraders” (Eur J Med Chem, 2021).
pIC50: −log10 of the molar value. Each block holds one compound with its values, some of them ahead of it. Calls of active or inactive are those of the source. The calls are words filed in the database; no cut-off is given here.

Assays:
[1] = molecular target: T1, Protein cereblon/Eukaryotic translation initiation factor 4E (Homo sapiens) (UniProt P06730+Q96SW2); experiment: Protac activity at CRBN/eIF4E in human HEK293T cells assessed as induction of intracellular eIF4E degradation at 1 uM measured after 0.5 to 24 hrs by Western blot analysis; format: cell-based; details: time 0.5-24 hrs
Summary of the method: (§1)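 HEK293T cells exposed either to 0.1-10 μM PROTAC for 24 h or to 1 μM PROTAC for 0.5 to 24 h, DMSO-treated cells alongside; eIF4E level assessed by immunoblotting.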

[2] = system: HeLa; experiment: Cytotoxicity activity against human HeLa cells assessed as cell killing at 10 uM measured after 24 hrs by CellTiter Glo luminescence assay; format: functional
Summary of the method: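 HeLa cells in 4.5 g/L glucose DMEM, 10% FBS, 1% pen/strep, 5x10³ cells/well; medium replaced 24 h post-seeding with drug-containing medium at equal DMSO. CellTiter-Glo luminescence read, normalized to DMSO control; at least two experiments, triplicates.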

[3] = molecular target: T1, Protein cereblon/Eukaryotic translation initiation factor 4E (Homo sapiens); experiment: Protac activity at CRBN/eIF4E in human HEK293T cells assessed as induction of eIF4E ubiquitination at 1 uM in presence of 26S proteasome inhibitor, Bortezomib by Western blot analysis; format: cell-based
Summary of the method: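 HEK293T cells incubated with 1 μM PROTAC plus 100 nM bortezomib; eIF4E ubiquitination compared with bortezomib-alone and DMSO-treated cells.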

[4] = molecular target: T1, Protein cereblon/Eukaryotic translation initiation factor 4E (Homo sapiens); experiment: Protac activity at CRBN/eIF4E in human HEK293T cells assessed as induction of intracellular eIF4E degradation at 0.1 to 10 uM measured after 24 hrs by Western blot analysis; format: cell-based; details: dose 0.1-10 µM; summary of the method: as §1
[5] = system: MM1.S; experiment: Cytotoxicity against human MM1.S cells assessed as reduction in cell viability after 72 hrs by Cell specific bioluminescence imaging (CS-BLI) assay
[6] = system: MM1.S; experiment: Cytotoxicity against human MM1.S cells assessed as reduction in cell viability after 48 hrs by Cell specific bioluminescence imaging (CS-BLI) assay
[7] = system: MCF7; experiment: Cytotoxicity against human MCF7 cells assessed as reduction in cell viability after 48 hrs by Cell specific bioluminescence imaging (CS-BLI) assay; details: MCF7, 48 h
[8] = system: MCF7; experiment: Cytotoxicity against human MCF7 cells assessed as reduction in cell viability after 72 hrs by Cell specific bioluminescence imaging (CS-BLI) assay; details: MCF7, 72 h
[9] = system: MCF7; experiment: Cytotoxicity against human MCF7 cells assessed as reduction in cell viability after 24 hrs by Cell specific bioluminescence imaging (CS-BLI) assay; details: MCF7, 24 h
[10] = system: MM1.S; experiment: Cytotoxicity against human MM1.S cells assessed as reduction in cell viability after 24 hrs by Cell specific bioluminescence imaging (CS-BLI) assay
[11] = molecular target: Protein cereblon (Homo sapiens, UniProt Q96SW2); experiment: Binding affinity to Cereblon in human Flp293T cells transfected with BRD4(BD2)-GFP fusion protein and mCherry reporter assessed as inhibition of dBET6-induced BRD4(BD2) degradation after 5 hrs fluorescence based analysis; format: cell-based, Flp-In-293
Summary of the method: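 Flp293T cells stably expressing BRD4_BD2-GFP plus mCherry reporter, seeded a day earlier in FluoroBrite DMEM/10% FBS; compounds in dose response co-dosed with 100 nM dBET6 (0.5% DMSO), 5 h. […] Lenalidomide positive control.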

[12] = molecular target: Protein cereblon/Sal-like protein 4 (Homo sapiens) (UniProt Q96SW2+Q9UJQ4); experiment: Protac activity at CRBN/SALL4 in human Kelly cells assessed as induction of SALL4 degradation by measuring downregulation of SALL4 protein expression at 1 uM measured after 5 hrs by proteomics analysis based LC-MS analysis; format: cell-based
Summary of the method: (§2)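 Kelly cells given 1 μM compound or DMSO (biological triplicate) for 5 h; urea/EPPS pH 8.5 lysis, 100 μg protein reduced, alkylated, digested, TMT-labelled, high-pH reverse-phase fractionated into 96 fractions; LC-MS over a 190 min 9-32% acetonitrile gradient with MS3-based TMT quantification with real-time search; change relative to DMSO.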

[13] = molecular target: Protein cereblon/Zinc finger protein 692 (Homo sapiens) (UniProt Q96SW2+Q9BU19); experiment: Protac activity at CRBN/ZNF692 in human Kelly cells assessed as induction of ZNF692 degradation by measuring downregulation of ZNF692 protein expression at 1 uM measured after 5 hrs by proteomics analysis based LC-MS analysis; format: cell-based; summary of the method: as §2
[14] = molecular target: Protein cereblon/Zinc finger protein 827 (Homo sapiens) (UniProt Q96SW2+Q17R98); experiment: Protac activity at CRBN/ZNF827 in human Kelly cells assessed as induction of ZNF827 degradation by measuring downregulation of ZNF827 protein expression at 1 uM measured after 5 hrs by proteomics analysis based LC-MS analysis; format: cell-based; summary of the method: as §2
[15] = molecular target: T1, Protein cereblon/Eukaryotic translation initiation factor 4E (Homo sapiens); experiment: Protac activity at CRBN/eIF4E in human Kelly cells assessed as induction of eIF4E degradation by measuring downregulation of eIF4E protein expression at 1 uM measured after 5 hrs by proteomics analysis based LC-MS analysis; format: cell-based; summary of the method: as §2

T1 sequence (P06730 whole entry, looked up): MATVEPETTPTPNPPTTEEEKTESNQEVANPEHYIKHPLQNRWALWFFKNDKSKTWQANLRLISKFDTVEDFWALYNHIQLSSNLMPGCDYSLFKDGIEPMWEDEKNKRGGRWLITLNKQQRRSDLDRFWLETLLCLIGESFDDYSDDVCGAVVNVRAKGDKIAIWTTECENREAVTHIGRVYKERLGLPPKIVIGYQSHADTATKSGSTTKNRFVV
T1 sequence (Q96SW2 whole entry, looked up): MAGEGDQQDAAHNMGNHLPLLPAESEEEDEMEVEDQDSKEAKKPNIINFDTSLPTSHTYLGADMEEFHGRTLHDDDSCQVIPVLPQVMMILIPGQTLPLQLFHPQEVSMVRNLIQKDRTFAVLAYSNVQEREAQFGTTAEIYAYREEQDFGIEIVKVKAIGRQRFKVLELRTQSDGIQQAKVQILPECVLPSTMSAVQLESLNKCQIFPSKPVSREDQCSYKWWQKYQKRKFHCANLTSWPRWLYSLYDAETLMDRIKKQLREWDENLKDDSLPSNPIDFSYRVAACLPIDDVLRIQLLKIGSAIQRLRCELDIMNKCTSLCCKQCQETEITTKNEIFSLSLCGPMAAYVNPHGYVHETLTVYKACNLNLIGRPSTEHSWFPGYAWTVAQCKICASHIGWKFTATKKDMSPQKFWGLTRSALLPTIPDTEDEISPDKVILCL
Protein cereblon, sequence (Q96SW2 whole entry, the tested form may be a part): as the sequence (Q96SW2 whole entry, looked up) above
Protein cereblon/Zinc finger protein 827 (Homo sapiens), sequence (Q17R98 whole entry, looked up): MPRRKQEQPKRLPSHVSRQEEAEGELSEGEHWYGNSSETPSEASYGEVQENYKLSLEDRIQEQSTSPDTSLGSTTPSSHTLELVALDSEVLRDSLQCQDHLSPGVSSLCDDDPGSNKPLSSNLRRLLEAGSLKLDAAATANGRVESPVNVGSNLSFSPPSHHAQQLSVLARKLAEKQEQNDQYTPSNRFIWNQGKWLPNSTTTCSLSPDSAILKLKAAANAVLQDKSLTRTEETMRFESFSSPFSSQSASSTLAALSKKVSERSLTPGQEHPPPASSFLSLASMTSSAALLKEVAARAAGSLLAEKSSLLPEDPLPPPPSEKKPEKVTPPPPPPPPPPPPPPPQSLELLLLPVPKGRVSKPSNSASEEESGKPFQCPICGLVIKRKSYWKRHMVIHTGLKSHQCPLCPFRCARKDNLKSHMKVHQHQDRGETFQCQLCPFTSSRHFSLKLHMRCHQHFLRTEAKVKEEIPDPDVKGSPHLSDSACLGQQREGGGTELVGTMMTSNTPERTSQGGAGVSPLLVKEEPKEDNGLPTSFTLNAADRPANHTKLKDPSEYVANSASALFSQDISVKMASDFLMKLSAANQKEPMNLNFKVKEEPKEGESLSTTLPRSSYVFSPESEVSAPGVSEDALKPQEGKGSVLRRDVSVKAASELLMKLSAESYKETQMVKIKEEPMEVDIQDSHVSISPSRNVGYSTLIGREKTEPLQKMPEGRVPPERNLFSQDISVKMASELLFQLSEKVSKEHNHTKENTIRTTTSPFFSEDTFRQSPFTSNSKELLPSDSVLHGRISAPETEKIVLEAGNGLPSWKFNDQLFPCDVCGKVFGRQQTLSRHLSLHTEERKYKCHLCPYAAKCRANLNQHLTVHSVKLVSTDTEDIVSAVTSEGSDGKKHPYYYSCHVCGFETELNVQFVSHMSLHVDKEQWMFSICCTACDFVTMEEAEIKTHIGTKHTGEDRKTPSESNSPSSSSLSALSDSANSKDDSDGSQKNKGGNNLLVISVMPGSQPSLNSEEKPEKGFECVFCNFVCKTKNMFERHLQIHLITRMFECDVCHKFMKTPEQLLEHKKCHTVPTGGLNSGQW
Protein cereblon/Zinc finger protein 827 (Homo sapiens), sequence (Q96SW2 whole entry, looked up): as the sequence (Q96SW2 whole entry, looked up) above
Protein cereblon/Sal-like protein 4 (Homo sapiens), sequence (Q96SW2 whole entry, looked up): as above
Protein cereblon/Sal-like protein 4 (Homo sapiens), sequence (Q9UJQ4 whole entry, looked up): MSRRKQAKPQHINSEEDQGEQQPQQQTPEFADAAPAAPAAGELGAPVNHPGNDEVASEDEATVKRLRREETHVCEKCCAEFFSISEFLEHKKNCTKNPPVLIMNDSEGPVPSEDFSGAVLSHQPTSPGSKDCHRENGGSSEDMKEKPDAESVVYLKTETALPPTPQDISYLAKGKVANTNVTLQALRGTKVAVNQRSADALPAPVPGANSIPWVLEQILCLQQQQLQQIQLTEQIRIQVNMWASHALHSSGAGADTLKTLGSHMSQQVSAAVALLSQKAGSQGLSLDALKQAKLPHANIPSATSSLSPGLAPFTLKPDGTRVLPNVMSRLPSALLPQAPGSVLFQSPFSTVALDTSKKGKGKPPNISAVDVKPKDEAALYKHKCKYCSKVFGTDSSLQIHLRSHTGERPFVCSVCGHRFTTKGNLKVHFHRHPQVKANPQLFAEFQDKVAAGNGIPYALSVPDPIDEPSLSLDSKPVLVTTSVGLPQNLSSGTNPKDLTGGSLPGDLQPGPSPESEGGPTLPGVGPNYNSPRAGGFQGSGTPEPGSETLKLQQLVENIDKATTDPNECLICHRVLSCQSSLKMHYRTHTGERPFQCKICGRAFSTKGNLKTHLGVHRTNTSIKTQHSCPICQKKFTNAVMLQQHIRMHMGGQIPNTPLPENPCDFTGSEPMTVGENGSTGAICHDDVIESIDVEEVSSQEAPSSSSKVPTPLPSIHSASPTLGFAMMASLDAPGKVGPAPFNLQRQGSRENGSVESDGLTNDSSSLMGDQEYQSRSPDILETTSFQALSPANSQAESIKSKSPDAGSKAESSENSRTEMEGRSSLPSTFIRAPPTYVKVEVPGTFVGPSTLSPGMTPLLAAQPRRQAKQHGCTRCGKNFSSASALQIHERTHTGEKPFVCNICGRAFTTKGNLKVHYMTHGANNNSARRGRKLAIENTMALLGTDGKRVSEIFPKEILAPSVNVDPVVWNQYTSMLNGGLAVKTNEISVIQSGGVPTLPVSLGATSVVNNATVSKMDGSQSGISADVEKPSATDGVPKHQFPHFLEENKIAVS
Protein cereblon/Zinc finger protein 692 (Homo sapiens), sequence (Q96SW2 whole entry, looked up): as the sequence (Q96SW2 whole entry, looked up) above
Protein cereblon/Zinc finger protein 692 (Homo sapiens), sequence (Q9BU19 whole entry, looked up): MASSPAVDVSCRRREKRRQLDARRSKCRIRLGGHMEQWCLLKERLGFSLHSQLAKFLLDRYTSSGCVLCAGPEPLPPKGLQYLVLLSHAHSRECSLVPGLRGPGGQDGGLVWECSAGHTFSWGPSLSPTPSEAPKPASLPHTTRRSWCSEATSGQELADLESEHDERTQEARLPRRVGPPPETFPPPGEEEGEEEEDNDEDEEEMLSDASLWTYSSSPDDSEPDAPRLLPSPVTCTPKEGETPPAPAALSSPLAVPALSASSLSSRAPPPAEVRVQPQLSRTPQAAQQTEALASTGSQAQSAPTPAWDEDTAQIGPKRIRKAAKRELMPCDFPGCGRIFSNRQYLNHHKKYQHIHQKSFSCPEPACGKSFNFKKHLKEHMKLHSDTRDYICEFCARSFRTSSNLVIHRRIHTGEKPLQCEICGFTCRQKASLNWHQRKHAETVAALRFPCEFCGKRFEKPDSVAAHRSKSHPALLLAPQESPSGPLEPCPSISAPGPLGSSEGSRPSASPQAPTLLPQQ

SMILES: C/C(=N\Nc1nc(-c2ccc(-c3ccccc3)cc2)cs1)C(=O)NCCNc1cccc2c1C(=O)N(C1CCC(=O)NC1=O)C2=O (configuration not stated)
Activity [1]: inactive | Activity [2]: 50% | Activity [3]: inactive | Activity [4]: inactive

SMILES: O=C(O)C(Cc1ccccc1[N+](=O)[O-])=NNc1nc(-c2ccc(Cl)c(Cl)c2)cs1
pIC50 [5]: 4.81 | pIC50 [6]: 4.73 | pIC50 [7]: 4.37 | pIC50 [8]: 4.45 | pIC50 [9]: 4.15 | pIC50 [10]: 4.65

SMILES: C/C(=N\Nc1nc(-c2ccc(-c3ccccc3)cc2)cs1)C(=O)NCCCNc1cccc2c1C(=O)N(C1CCC(=O)NC1=O)C2=O (configuration not stated)
Activity [2]: 50%

Second part, the compound after the results:

pIC50 [11]: 4.89
SMILES: O=C1CCC(N2C(=O)c3cccc(NCCCCNC(=O)/C(=N\Nc4nc(-c5ccc(-c6ccccc6)cc5)cs4)c4ccccc4[N+](=O)[O-])c3C2=O)C(=O)N1 (configuration not stated)

Activity [1]: inactive | Activity [3]: inactive | Activity [4]: inactive | pIC50 [11]: 4.68
SMILES: C/C(=N\Nc1nc(-c2ccc(Cl)c(Cl)c2)c(CC(=O)NCCNc2cccc3c2C(=O)N(C2CCC(=O)NC2=O)C3=O)s1)C(=O)OCOC(=O)C(C)(C)C (configuration not stated)

Activity [12]: Active | Activity [13]: Active | Activity [14]: Active | pIC50 [11]: 5.80 | Activity [15]: inactive
SMILES: C/C(=N\Nc1nc(-c2ccc(-c3ccccc3)cc2)cs1)C(=O)NCCCCNc1cccc2c1C(=O)N(C1CCC(=O)NC1=O)C2=O (configuration not stated)

Activity ([11]; Flp-In-293): inactive
SMILES: O=C(COc1cccc2c1C(=O)N(C1CCC(=O)NC1=O)C2=O)NCCCCNC(=O)Cc1sc(N/N=C(\Cc2ccccc2[N+](=O)[O-])C(=O)O)nc1-c1ccc(Cl)c(Cl)c1 (configuration not stated)
